Screening results: PubChem, several laboratories
Myeloid diff 2 – myeloid differentiation induction; ER-HoxA9 myeloid progenitors, lysozyme-GFP differentiation, flow cytometry; calls only at 10 µM; 360,000 compounds, 1% hits; AID 624256;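 active = normalized GFP-positive differentiation at or above the plate's own cutoff, the solvent-only control mean plus 3 SD; inconclusive = no clear call, values can overlap the other calls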;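 also: cells exposed to compound for four days before flow analysis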
SENP1 FRET inh – SENP1 (human) catalytic domain inhibition; Q9P0U3; recombinant SENP1 catalytic domain, CyPet-SUMO1-YPet FRET cleavage; inhibition, % at 10 µM; 360,000 compounds, 0.21% hits; AID 624204;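 active = inhibition at least 30% at 10 µM, raw YFP signal under a set limit, fluorescence ratio 0.5 to 1.5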
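System: Recombinant human SENP1 catalytic domain, His6-tagged | Incubation: Enzyme reaction for 50 min at room temperature, dark | Medium: Tris pH 8 with BME, BSA, NP40 and catalase | Also added: 25 nM SUMO1 FRET substrate | Compound: 10 µM single point, 0.5% DMSO | Measured by: FRET fluorescence in CFP and YFP emission channels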
Platelet DG rel – platelet dense granule release activity; AID 1663; human platelet-rich plasma, SFLLRN dense granule ATP release, luminescence; 300,000 compounds, 0.22% hits; inhibition, %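 (compounds screened at 7.5 µM in platelet-rich plasma)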;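 active = mean replicate score, as percent of positive control, at or above 50; inconclusive = mean below 50 but at least one replicate at or above 50; inactive = mean and every replicate below 50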
VLA-4 inh – inhibition in a human VLA-4 binding assay; P13612; VLA-4 expressing cells, ligand binding flow cytometry; inhibition, % (about 7 µM as worked out from the volumes in the protocol); 330,000 compounds, 0.2% hits; AID 2557; in the data active = inhibition above about 50%
Target sequence (P13612 whole entry, looked up): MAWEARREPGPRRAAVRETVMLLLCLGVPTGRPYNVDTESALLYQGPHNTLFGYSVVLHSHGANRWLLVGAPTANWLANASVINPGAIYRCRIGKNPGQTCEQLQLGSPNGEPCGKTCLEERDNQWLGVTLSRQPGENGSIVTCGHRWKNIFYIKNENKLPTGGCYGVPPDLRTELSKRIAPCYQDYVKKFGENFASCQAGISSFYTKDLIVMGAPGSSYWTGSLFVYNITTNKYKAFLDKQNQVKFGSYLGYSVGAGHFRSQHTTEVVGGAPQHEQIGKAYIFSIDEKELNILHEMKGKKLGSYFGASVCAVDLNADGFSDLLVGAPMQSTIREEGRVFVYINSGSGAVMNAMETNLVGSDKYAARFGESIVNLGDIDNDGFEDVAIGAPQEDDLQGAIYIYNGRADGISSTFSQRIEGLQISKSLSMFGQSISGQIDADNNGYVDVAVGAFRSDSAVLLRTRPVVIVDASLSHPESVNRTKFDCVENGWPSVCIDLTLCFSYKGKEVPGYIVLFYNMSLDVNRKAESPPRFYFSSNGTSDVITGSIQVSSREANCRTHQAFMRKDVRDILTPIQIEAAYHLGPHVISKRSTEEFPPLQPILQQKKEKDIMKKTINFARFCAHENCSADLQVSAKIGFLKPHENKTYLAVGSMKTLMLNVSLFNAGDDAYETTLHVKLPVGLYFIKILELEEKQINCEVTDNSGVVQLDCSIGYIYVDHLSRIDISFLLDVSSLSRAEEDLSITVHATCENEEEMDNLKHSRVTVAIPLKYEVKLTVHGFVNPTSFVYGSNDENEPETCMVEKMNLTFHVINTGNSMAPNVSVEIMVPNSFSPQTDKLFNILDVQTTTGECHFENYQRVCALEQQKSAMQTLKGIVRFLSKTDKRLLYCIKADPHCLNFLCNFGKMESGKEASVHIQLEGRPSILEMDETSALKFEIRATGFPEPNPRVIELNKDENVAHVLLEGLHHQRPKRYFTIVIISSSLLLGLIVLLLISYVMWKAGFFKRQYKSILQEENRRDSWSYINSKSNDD
Large screens that a line does not name were inactive. Shown are actives, neighbours in structure and some others; about 1.5% of the full set was active somewhere.

CCC1=NN(C(=O)c2ccc(Cl)cc2)C(O)(c2ccc(C)cc2)C1 (stereo not given)	none
CCOC(=O)c1c(C)[nH]c(C)c1S(=O)(=O)NCc1ccc(OCC)cc1	none
O=C(CSc1nc2ccccc2n1-c1ccccc1)Nc1ncc(Cl)cc1Cl	none
COc1ccc(NCc2nnc(SCC(=O)NCc3ccccc3)n2-c2ccccc2OC)cc1	none
Cc1ccc(CNC(=O)c2ccc3c(=O)[nH]c4c(C(=O)NCC5CCCO5)sc(=S)n4c3c2)cc1 (stereo not given)	SENP1 FRET inh 39
O=C(Nc1ccccc1)c1cccc(N2C(=O)C3C4C=CC(C4)C3C2=O)c1 (stereo not given)	none (no result: Myeloid diff 2)
O=C1N=C(N2CCOCC2)S/C1=C/c1cccs1	Myeloid diff 2 active
COc1ccc(-n2c(C)cc(C(=O)Cn3nnc4ccccc4c3=O)c2C)cc1	none
CCN(CC)S(=O)(=O)c1ccc2c(c1)nc(CCC(=O)O)n2C	Platelet DG rel 60
CCOc1cc(/C=C(/C#N)C(=O)Nc2ccc(O)cc2)cc(Br)c1O	Myeloid diff 2 inconclusive
CCN(CC)c1ccc(/C=N/NC(=O)OC)c(O)c1	none (no result: Platelet DG rel)
COc1ccc(C2c3c(-c4ccccc4O)n[nH]c3C(=O)N2Cc2ccco2)cc1OC (stereo not given)	none
Cc1nn(-c2ccc(C(=O)N3CCN(S(=O)(=O)c4ccccc4C(F)(F)F)CC3)cc2)c(C)c1Cl	none (no result: Platelet DG rel)
CC(=O)Nc1cccc(-c2ccnc3c2CC(C(=O)NCc2cccc(Cl)c2)O3)c1 (stereo not given)	Myeloid diff 2 active (no result: Platelet DG rel, VLA-4 inh)
CCN(CC)c1ccc(/C=N/NC(=O)c2ccc3nc[nH]c3c2)c(O)c1	Myeloid diff 2 active
O=C(c1cccs1)N1CCN(C(=O)c2cccs2)C1=S	Myeloid diff 2 inconclusive (no result: Platelet DG rel, VLA-4 inh)
COc1ccccc1N(CC(=O)NCCSCc1ccccc1Cl)S(C)(=O)=O	none
Cc1ccc(OCCC(=O)OCC(=O)NC(=O)NC2CCCCC2)cc1	none
Cc1nnc(NC(=O)CSc2cn(CCNC(=O)c3ccccc3)c3ccccc23)s1	Platelet DG rel 58
FC(F)(F)c1ccccc1Cc1c(-c2cccc(Br)c2)nc2ccc(Br)cn12	none (no result: Platelet DG rel, VLA-4 inh)
COc1cc(/C=N/Nc2nncn2/N=C/c2ccc(O)c(OC)c2)ccc1O	Platelet DG rel 56
Cc1cc(C(=O)Cn2nnc3ccccc3c2=O)c(C)n1-c1ccccc1F	Myeloid diff 2 active
O=C(O)CCC(=O)NNc1ncnc2ccccc12	VLA-4 inh 50
CCOc1cccc(Nc2cc3n(c(=O)n2)CCc2cc(OC)c(OC)cc2-3)c1	none
O=C1C(=C(O)c2ccccc2)C(=O)c2ccccc21	Myeloid diff 2 active
COc1ccc2cc(C#N)c(N3CCOCC3)nc2c1	Myeloid diff 2 active
COc1ccc(/C=C(\C#N)C(=O)Nc2cc(S(=O)(=O)N3CCOCC3)ccc2N2CCCC2)cc1	none
CCOC(=O)c1[nH]cnc1C(=O)NC1CCN(C(=O)OC(C)(C)C)CC1	none (no result: Platelet DG rel)
N#Cc1cc(Sc2ccccn2)c([N+](=O)[O-])cc1C#N	Myeloid diff 2 active
CCOC(=O)C1=C(CSc2nc(CC)c(C)cc2C#N)OC(N)=C(C#N)C1c1ccc(OC)cc1 (stereo not given)	Myeloid diff 2 active
O=C(CSc1ccccc1)NCC1(N2CCOCC2)CCCCC1	none (no result: Platelet DG rel)
COc1ccc(C2=Nn3c(nnc3-c3ccccc3F)SC2)cc1OCC1CC1	none (no result: Platelet DG rel)
CCC1CN2CCc3cc(OC)c(OC)cc3C2CC1CC1c2cc(OC)c(OC)cc2CCN1C(=O)C(Cc1c[nH]c2ccccc12)NC(=O)OC(C)(C)C (stereo not given)	Myeloid diff 2 active (no result: Platelet DG rel, VLA-4 inh)
CCCCn1c(SCN2C(=O)c3ccccc3C2=O)nc2cc(S(N)(=O)=O)ccc21	Platelet DG rel 80 (no result: VLA-4 inh)
CCCCCCNCC(=O)N1CCC(Cc2ccccc2)CC1	Myeloid diff 2 inconclusive
O=S(=O)(NCCc1cn2ccccc2n1)c1ccc2c(c1)CCCC2	Platelet DG rel 57
C1=C2C[N+]3(CCCC3)CC2Cc2ccc3ccccc3c21 (stereo not given)	Myeloid diff 2 active
CC(C)(C)c1nn(-c2ccccc2)c2[nH]c(=O)c(C=O)cc12	none
C=CCn1c(-c2cnn(-c3ccccc3)c2N)n[nH]c1=S	none
Cc1ccc(C(=O)O/N=C(\N)c2ccccc2)c(Cl)c1	Platelet DG rel 68
COc1cc2c(cc1OC)-c1cc(Nc3ccc(C(=O)O)cc3)nc(=O)n1CC2	none
Cc1cc(/C=N/NC(N)=S)c(C)n1-c1ccc(Br)cc1	none
O=C(CCCN1C(=O)/C(=C/c2ccccc2Cl)SC1=S)NNC(=O)c1ccc(Cl)cc1Cl	Platelet DG rel 53
CC(C)c1ccc(S(=O)(=O)N2CCC(C(=O)NCc3ccco3)CC2)cc1	none (no result: Platelet DG rel, VLA-4 inh)
C[C@H]1CN([C@@H](C)CO)C(=O)CCCn2nncc2CO[C@H]1CN(C)C(=O)Nc1ccnc(N2CCOCC2)c1	none (no result: Platelet DG rel, VLA-4 inh)
COc1cc(C(=O)NCC(c2cccs2)N2CCOCC2)ccc1OCc1ccccc1 (stereo not given)	none (no result: Platelet DG rel, VLA-4 inh)
c1ccc(-c2noc(CN3CCOCC3)n2)cc1	none
CC(C)(C)C(=O)/C=c1\s/c(=C\c2ccc(-c3ccc([N+](=O)[O-])cc3)o2)c(=O)n1CC(=O)NC(N)=O	Myeloid diff 2 active (no result: VLA-4 inh)
Nc1ccc2cc3ccccc3cc2c1	Myeloid diff 2 active (no result: Platelet DG rel, VLA-4 inh)
O=C1CC(/C=C/c2ccco2)=Nc2ccccc2N1	Myeloid diff 2 active
Cc1ccc(S(=O)(=O)NCCC(=O)OCC(=O)NC(=O)c2cccn2C)cc1	Platelet DG rel 61
O=c1oc2cc(Cl)ccc2n1CSc1nc2ccccc2s1	Myeloid diff 2 active
COc1ccc(NC(=O)CSc2nc(C3CC3)nc3ccccc23)cc1	Myeloid diff 2 active
Cc1nc(N2N=C(c3ccc(Cl)cc3)CC2c2ccco2)sc1C(=O)N(C)C (stereo not given)	Myeloid diff 2 active
CC(Sc1nnc(-c2cccnc2)n1C)C(=O)N1CCOCC1 (stereo not given)	none
CCS(=O)(=O)N1CCC(C(=O)NCc2ccc(OC)cc2OC)CC1	none
N/C(=N\OC(=O)c1ccc2ccccc2c1)c1ccccn1	Platelet DG rel 66
COc1ccc(Nc2nc(Cl)c(C=O)s2)cc1	Myeloid diff 2 active
Cc1ccc2nc(Cl)c(C#N)cc2c1	none
COc1ccc(Nc2cc3n(c(=O)n2)CCc2cc(OC)c(OC)cc2-3)cc1	Platelet DG rel 61 (no result: Myeloid diff 2)
COc1ccc(S(=O)(=O)Cc2ccc(C(=O)N3CCN(c4cccc(C)c4C)CC3)o2)cc1	none
CC(=O)c1c(C)[nH]c(C(=O)OCC(=O)NCc2ccc(Cl)cc2)c1C	none (no result: Platelet DG rel)
COc1cc2c(cc1OC)-c1cc(Nc3ccccc3)nc(=O)n1CC2	Platelet DG rel 131
CC(C)C(NS(=O)(=O)c1c(Cl)cccc1Cl)C(=O)OCC(=O)c1c[nH]c2ccccc12 (stereo not given)	Myeloid diff 2 active
CCOC(=O)C1=NN(C(=O)c2ccc(C)cc2)C(O)(c2ccc(Cl)cc2)C1 (stereo not given)	SENP1 FRET inh 31
COc1ccccc1CNC(=O)CCCNC(=O)Cn1cnc2sc(C)c(C)c2c1=O	none
